{"data": "Published values collected from several papers", "cell line": "NCI-H1975", "observed": "cell growth or viability"}
{"Compound": "CC(C)(C)[C@H](N)C(=O)Nc1ccccc1/N=c1\\cc(-c2ccc3c(c2)OCCO3)oc2cc(F)ccc12", "test": "CCK-8", "conditions": "1 µM", "measurement": "inhibition", "value": "-7.44%"}
{"Compound": "COc1cccc(NC(=O)Nc2nc3cc(-c4ccc5ncn(CCN(C)C)c(=O)c5c4)ccc3s2)c1", "test": "MTT", "conditions": "72 h", "measurement": "IC50", "value": "> 20 µM"}
{"Compound": "CCCn1cnc2ccc(-c3ccc(NC(=O)CC4CC4)nc3)cc2c1=O", "test": "CCK-8", "conditions": "72 h", "measurement": "IC50", "value": "3.48 µM"}
{"Compound": "N[C@@H](CO)C(=O)Nc1ccccc1/N=c1\\cc(-c2ccc3c(c2)OCO3)oc2ccccc12", "test": "CCK-8", "conditions": "1 µM", "measurement": "inhibition", "value": "-1.95%"}
{"Compound": "CCCCC(=O)Nc1ccc(-c2ccc3ncn(CC4CCC4)c(=O)c3c2)cn1", "test": "CCK-8", "conditions": "72 h", "measurement": "IC50", "value": "1.4 µM"}
{"Compound": "Cc1ccc(NC(=O)Nc2nc3cc(-c4ccc5ncn(Cc6ccccc6)c(=O)c5c4)ccc3s2)cc1", "test": "MTT", "conditions": "72 h", "measurement": "IC50", "value": "> 20 µM"}
{"Compound": "CCCn1cnc2ccc(-c3ccc(NC(=O)c4ccccc4)nc3)cc2c1=O", "test": "CCK-8", "conditions": "72 h", "measurement": "IC50", "value": "0.095 µM"}
{"Compound": "COc1ccc2/c(=N/c3ccccc3NC(=O)[C@H](C)N)cc(-c3ccc4c(c3)OCCO4)oc2c1", "test": "CCK-8", "conditions": "1 µM", "measurement": "inhibition", "value": "5.17%"}
{"Compound": "COc1ccc(NC(=O)Nc2nc3cc(-c4ccc5ncn(CCN(C)C)c(=O)c5c4)ccc3s2)cc1", "test": "MTT", "conditions": "72 h", "measurement": "IC50", "value": "> 20 µM"}
{"Compound": "C#Cc1cccc(Nc2ncnc3cc(OCCOC)c(OCCOC)cc23)c1", "test": "MTT", "conditions": "72 h", "measurement": "IC50", "value": "5.72 µM"}
